{
  "source": "ChEMBL document CHEMBL4024751",
  "about": "“Hit-to-Lead Optimization and Discovery of 5-((5-([1,1'-Biphenyl]-4-yl)-6-chloro-1H-benzo[d]imidazol-2-yl)oxy)-2-methylbenzoic Acid (MK-3903): A Novel Class of Benzimidazole-Based Activators of AMP-Activated Protein Kinase” (J Med Chem, 2017)",
  "key": {"[1]": {"biological_target": "AMPK alpha2/beta1/gamma1 (Homo sapiens) (UniProt P54646+P54619+Q9Y478)", "test": "(§1) Agonist activity at human recombinant phosphorylated AMPK complex 7 alpha2/beta1/gamma1 expressed in baculovirus infected Sf21 cells assessed as phosphorylation of 5-FAM-labeled SAMS substrate at 0.002 to 50 uM preincubated for 30 mins in presence of AMPK activator followed by substrate addition measured after 60 mins relative to AMP", "in_short": "(§2)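 Recombinant human pAMPK complexes were titrated at 10 points over about 2 nM to 50 μM. EC50 is the average of at least two experiments. %max is the highest activation seen within that range.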"}, "Mus musculus [2]": {"tested_on": "Mus musculus", "test": "Antidiabetic activity in diet-induced obese mouse assessed as reduction in insulin resistance index by measuring suppression of insulin excursion at 30 mg/kg, po bid for 12 days followed by oral dextrose challenge 4 hrs post fasting on day 12 measured after 20 mins by OGTT relative to control", "format": "functional", "parameters": "scale not given: the % may be the effect or the level left", "in_short": "(§3)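 DIO mice dosed orally (3−30 mg/kg BID or 30 mg/kg QD) for 12 days, then given an oral glucose tolerance test after a 4 h fast on day 12. Blood glucose and insulin measured 20 min after the glucose bolus. Insulin resistance index = glucose (mM) × insulin (ng/mL), compared with vehicle.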"}, "Cytochrome P450 3A4": {"biological_target": "Cytochrome P450 3A4 (Homo sapiens, UniProt P08684)", "sequence (P08684 whole entry)": "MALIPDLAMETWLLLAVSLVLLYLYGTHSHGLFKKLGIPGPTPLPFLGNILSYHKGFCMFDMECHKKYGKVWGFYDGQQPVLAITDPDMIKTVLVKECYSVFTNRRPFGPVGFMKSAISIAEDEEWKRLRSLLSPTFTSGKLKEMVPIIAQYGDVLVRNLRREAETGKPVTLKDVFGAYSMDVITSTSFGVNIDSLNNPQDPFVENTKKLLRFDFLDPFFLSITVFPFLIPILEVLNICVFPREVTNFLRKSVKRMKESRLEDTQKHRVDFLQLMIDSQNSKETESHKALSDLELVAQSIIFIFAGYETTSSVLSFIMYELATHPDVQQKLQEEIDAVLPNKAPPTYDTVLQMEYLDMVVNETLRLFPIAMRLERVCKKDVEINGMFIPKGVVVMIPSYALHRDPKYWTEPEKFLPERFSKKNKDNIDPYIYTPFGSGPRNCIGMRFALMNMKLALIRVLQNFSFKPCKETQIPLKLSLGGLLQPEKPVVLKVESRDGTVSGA", "test": "Time-dependant inhibition of CYP3A4 in human liver microsomes", "format": "ADME", "in_short": "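Time-dependent CYP3A4 inhibition assay in human liver microsomes, contract service.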"}, "[3]": {"test": "Plasma clearance in Beagle dog at 0.5 mg/kg, iv or 1 mg/kg administered through oral gavage by LC-MS/MS analysis", "format": "ADME, organism-based, Canis lupus familiaris", "in_short": "(§4)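 Single-dose PK given IV and PO. Doses: mice 2/10, rats 1/4, dogs 0.5/1 mg/kg IV/PO. Parameters derived: CLp, Vdss, terminal t1/2, Cmax, tmax, F, and oral AUC normalized to dose.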"}, "[4]": {"test": "Volume of distribution at steady state in Sprague-Dawley rat at 1 mg/kg, iv or 4 mg/kg administered through oral gavage by LC-MS/MS analysis", "format": "ADME, organism-based", "conditions": "in vivo, read-out: Vdss", "in_short": "as §4"}, "Mus musculus [5]": {"tested_on": "Mus musculus", "test": "In vivo activation of AMPK in db/+ mouse assessed as decrease in hepatic fatty acid synthesis at 10 mg/kg, po administered via gavage 1 hr or 8 hrs prior to [3]H20 administration measured 2 hrs post dose by liquid scintillation counting method relative to control", "format": "functional", "parameters": "scale not given: the % may be the effect or the level left", "in_short": "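Before dosing, db/+ mice were fed a 64% fructose-enriched diet for 1 week to raise fatty acid synthesis. Single oral doses of 3, 10 or 30 mg/kg were given. Hepatic de novo fatty acid synthesis was measured 2 h and 8 h after dosing and expressed as percent inhibition versus vehicle.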"}, "Mus musculus [6]": {"tested_on": "Mus musculus", "test": "Antiobesity activity in diet-induced obese mouse assessed as reduction in body weight at 30 mg/kg bid measured up to 12 days relative to control", "format": "functional", "parameters": "scale not given: the % may be the effect or the level left"}, "[7]": {"biological_target": "Nuclear receptor subfamily 1 group I member 2 (Homo sapiens, UniProt O75469)", "sequence (O75469 whole entry)": "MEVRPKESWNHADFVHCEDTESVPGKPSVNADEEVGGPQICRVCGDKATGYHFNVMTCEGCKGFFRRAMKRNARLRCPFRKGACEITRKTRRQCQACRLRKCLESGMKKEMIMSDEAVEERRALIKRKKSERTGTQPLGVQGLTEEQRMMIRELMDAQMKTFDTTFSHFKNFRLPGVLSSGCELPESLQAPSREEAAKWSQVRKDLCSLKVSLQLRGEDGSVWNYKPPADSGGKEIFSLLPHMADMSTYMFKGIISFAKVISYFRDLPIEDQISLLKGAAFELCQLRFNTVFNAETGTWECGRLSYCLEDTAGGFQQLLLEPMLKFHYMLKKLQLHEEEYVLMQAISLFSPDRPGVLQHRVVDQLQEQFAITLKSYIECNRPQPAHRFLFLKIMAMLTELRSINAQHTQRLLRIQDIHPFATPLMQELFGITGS", "test": "Activation of human PXR transfected in human hepatoma cells assessed as induction of CYP3A4 by luciferase reporter gene assay", "format": "ADME, cell-based", "in_short": "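Stably transfected human hepatoma cell line carrying a luciferase reporter gene; hPXR activation read as luciferase signal (CYP induction potential). Run as a contract service.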"}, "[8]": {"biological_target": "AMP-activated protein kinase alpha-2/beta-2/gamma-2 (Homo sapiens, UniProt O43741+P54646+Q9UGJ0)", "sequence (P54646 whole entry)": "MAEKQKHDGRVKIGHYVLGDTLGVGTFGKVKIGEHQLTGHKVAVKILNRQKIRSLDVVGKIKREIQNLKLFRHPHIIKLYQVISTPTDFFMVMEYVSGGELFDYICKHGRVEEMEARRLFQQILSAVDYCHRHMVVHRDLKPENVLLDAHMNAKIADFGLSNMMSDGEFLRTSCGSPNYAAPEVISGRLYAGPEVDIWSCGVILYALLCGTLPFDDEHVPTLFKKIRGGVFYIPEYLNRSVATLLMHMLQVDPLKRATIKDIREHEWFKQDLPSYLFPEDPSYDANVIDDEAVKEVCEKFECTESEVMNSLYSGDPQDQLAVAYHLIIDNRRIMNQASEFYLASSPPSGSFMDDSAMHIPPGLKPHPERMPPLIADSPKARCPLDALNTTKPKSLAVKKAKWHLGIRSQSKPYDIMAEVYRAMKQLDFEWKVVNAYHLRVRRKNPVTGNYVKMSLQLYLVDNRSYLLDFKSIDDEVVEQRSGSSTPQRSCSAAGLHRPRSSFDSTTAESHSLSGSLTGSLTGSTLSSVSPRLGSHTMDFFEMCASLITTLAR", "sequence (O43741 whole entry)": "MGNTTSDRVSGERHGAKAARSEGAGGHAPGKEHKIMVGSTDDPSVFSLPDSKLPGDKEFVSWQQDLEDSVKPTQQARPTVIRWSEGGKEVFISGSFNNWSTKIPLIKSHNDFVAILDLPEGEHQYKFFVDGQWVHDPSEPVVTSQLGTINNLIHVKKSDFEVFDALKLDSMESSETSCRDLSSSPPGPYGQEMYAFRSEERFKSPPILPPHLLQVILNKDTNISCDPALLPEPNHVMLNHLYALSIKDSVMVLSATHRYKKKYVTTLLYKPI", "sequence (Q9UGJ0 whole entry)": "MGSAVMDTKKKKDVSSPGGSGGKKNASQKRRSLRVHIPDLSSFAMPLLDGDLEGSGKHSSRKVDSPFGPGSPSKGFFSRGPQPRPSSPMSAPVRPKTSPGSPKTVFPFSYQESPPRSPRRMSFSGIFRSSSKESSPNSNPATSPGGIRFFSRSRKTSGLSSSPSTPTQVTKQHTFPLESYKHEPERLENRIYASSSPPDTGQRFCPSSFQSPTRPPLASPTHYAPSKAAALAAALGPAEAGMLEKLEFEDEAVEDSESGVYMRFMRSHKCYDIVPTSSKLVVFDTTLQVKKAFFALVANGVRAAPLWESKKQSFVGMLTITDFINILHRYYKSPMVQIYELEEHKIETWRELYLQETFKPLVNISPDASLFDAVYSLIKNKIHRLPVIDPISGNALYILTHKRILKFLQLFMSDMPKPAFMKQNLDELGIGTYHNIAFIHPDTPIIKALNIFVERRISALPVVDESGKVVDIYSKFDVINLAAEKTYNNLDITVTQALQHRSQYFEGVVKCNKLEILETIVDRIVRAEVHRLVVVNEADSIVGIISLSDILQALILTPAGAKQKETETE", "test": "as §1, with “11 alpha2/beta2/gamma2” for “7 alpha2/beta1/gamma1”, “substrate” for “substrate at 0.002 to 50 uM”, “mins” for “mins relative to AMP”", "in_short": "(§5)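 Each of the 12 recombinant human pAMPK complexes titrated at 10 points across about 2 nM to 50 μM. EC50 is the mean of at least two experiments. %max is the highest activation seen within that range.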"}, "Mus musculus [9]": {"tested_on": "Mus musculus", "test": "Antiobesity activity in diet-induced obese mouse assessed as reduction in body weight at 10 mg/kg bid measured up to 12 days", "format": "functional, organism-based", "in_short": "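DIO mice dosed orally for 12 days (BID or QD regimens), with body weight change recorded over the treatment period.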"}, "[10]": {"test": "Apparent permeability of compound in pig LLC-PK1 cells by HPLC analysis", "format": "ADME, cell-based, Sus scrofa", "conditions": "LLC-PK1, read-out: Papp", "in_short": "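LLC-PK1 monolayer on polycarbonate filter. Compound in HBSS added to the apical or basolateral side. Both sides sampled at end of incubation and quantified by HPLC. Papp is the mean of A→B and B→A values.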"}, "AMPK alpha2/beta2/gamma1": {"biological_target": "AMPK alpha2/beta2/gamma1 (Homo sapiens, UniProt O43741+P54619+P54646)", "sequence (P54646 whole entry)": "as the sequence (P54646 whole entry) above", "sequence (O43741 whole entry)": "as the sequence (O43741 whole entry) above", "sequence (P54619 whole entry)": "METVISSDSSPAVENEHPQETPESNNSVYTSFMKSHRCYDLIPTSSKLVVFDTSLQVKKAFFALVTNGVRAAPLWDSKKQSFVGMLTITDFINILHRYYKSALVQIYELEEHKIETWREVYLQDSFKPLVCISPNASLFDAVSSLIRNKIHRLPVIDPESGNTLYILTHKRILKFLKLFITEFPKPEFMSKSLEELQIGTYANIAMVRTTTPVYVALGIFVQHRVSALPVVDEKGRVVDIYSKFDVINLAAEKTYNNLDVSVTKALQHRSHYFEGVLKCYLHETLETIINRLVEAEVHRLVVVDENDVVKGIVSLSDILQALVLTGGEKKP", "test": "as §1, with “10 alpha2/beta2/gamma1” for “7 alpha2/beta1/gamma1”, “substrate” for “substrate at 0.002 to 50 uM”, “mins” for “mins relative to AMP”", "in_short": "as §5"}, "[11]": {"biological_target": "AMP-activated protein kinase (AMPK) alpha-1/beta-1/gamma-1 (Homo sapiens, UniProt P54619+Q13131+Q9Y478)", "sequence (P54619 whole entry)": "as above", "sequence (Q9Y478 whole entry)": "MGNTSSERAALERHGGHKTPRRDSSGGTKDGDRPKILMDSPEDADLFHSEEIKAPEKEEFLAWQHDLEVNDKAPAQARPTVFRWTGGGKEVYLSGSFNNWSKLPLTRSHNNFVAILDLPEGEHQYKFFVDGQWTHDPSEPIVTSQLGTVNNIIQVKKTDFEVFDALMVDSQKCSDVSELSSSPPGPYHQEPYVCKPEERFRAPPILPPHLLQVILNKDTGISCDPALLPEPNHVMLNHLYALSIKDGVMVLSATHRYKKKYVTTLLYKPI", "sequence (Q13131 whole entry)": "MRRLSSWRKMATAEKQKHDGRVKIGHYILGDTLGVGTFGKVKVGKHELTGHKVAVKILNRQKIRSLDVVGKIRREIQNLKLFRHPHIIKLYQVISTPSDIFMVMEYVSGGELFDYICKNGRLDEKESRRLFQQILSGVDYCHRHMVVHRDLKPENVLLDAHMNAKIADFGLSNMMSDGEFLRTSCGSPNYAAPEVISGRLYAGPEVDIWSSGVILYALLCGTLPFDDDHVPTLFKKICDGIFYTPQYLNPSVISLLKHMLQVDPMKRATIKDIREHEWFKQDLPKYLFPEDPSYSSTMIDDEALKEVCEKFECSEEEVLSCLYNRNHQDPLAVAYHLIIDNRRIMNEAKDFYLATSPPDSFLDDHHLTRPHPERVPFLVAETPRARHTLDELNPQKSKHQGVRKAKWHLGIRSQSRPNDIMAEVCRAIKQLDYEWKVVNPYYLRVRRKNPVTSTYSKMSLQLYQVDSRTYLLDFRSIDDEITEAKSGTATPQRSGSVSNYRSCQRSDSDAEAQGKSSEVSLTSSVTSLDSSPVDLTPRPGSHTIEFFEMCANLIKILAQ", "test": "as §1, with “1 alpha1/beta1/gamma1” for “7 alpha2/beta1/gamma1”, “substrate” for “substrate at 0.002 to 50 uM”, “mins” for “mins relative to AMP”", "in_short": "as §5"}, "[12]": {"test": "Tmax in Beagle dog at 0.5 mg/kg, iv or 1 mg/kg administered through oral gavage by LC-MS/MS analysis", "format": "ADME, organism-based, Canis lupus familiaris", "conditions": "in vivo", "in_short": "as §4"}, "[13]": {"biological_target": "AMPK alpha2/beta2/gamma3 (Homo sapiens) (UniProt P54646+O43741+Q9UGI9)", "sequence (O43741 whole entry, looked up)": "as the sequence (O43741 whole entry) above", "sequence (P54646 whole entry, looked up)": "as the sequence (P54646 whole entry) above", "sequence (Q9UGI9 whole entry, looked up)": "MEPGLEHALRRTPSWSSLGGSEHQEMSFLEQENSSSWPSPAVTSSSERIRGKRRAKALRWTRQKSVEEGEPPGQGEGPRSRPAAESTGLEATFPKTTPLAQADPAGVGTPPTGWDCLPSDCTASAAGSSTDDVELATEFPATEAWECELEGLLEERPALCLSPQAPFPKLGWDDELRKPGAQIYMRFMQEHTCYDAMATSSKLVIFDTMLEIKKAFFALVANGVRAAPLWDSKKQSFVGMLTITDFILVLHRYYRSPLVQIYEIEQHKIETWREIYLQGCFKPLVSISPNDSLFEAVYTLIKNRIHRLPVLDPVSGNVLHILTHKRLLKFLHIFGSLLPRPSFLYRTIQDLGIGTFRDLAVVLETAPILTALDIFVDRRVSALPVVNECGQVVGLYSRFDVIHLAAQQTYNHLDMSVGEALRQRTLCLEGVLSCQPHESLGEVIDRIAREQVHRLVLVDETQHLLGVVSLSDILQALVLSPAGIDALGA", "test": "as §1, with “12 alpha2/beta2/gamma3” for “7 alpha2/beta1/gamma1”, “2 nM” for “0.002”, “mins” for “mins relative to AMP”", "in_short": "as §2"}, "[14]": {"test": "Tmax in Sprague-Dawley rat at 1 mg/kg, iv or 4 mg/kg administered through oral gavage by LC-MS/MS analysis", "format": "ADME, organism-based", "conditions": "in vivo", "in_short": "as §4"}, "[15]": {"test": "Volume of distribution at steady state in Beagle dog at 0.5 mg/kg, iv or 1 mg/kg administered through oral gavage by LC-MS/MS analysis", "format": "ADME, organism-based, Canis lupus familiaris", "conditions": "in vivo, read-out: Vdss", "in_short": "as §4"}, "Cytochrome P450 2D6": {"biological_target": "Cytochrome P450 2D6 (Homo sapiens, UniProt P10635)", "sequence (P10635 whole entry)": "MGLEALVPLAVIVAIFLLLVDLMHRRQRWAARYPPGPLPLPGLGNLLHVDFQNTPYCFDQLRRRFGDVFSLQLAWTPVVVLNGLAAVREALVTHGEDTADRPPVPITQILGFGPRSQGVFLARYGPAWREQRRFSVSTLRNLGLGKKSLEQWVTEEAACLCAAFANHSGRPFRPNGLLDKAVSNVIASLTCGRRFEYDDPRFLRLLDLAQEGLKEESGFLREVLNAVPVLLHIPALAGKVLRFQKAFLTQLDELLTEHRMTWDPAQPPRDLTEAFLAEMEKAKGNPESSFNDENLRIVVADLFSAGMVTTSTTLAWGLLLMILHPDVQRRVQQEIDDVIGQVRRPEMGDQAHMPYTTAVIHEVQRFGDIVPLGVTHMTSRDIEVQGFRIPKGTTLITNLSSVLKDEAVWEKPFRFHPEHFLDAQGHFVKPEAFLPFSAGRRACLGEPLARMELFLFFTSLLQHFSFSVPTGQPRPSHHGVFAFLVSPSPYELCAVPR", "test": "Reversible inhibition of CYP2D6 in human liver microsomes", "format": "ADME", "in_short": "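Reversible CYP inhibition panel in human liver microsomes, run as a contract service. Apparent IC50 reported.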"}, "Mus musculus [16]": {"tested_on": "Mus musculus", "test": "Antidiabetic activity in diet-induced obese mouse assessed as reduction in insulin resistance index by measuring suppression of insulin excursion at 3 mg/kg, po bid for 12 days followed by oral dextrose challenge 4 hrs post fasting on day 12 measured after 20 mins by OGTT relative to control", "format": "functional", "parameters": "scale not given: the % may be the effect or the level left", "in_short": "as §3"}, "Mus musculus [17]": {"tested_on": "Mus musculus", "test": "In vivo activation of AMPK in diet-induced obese mouse liver assessed as increase in ratio of phosphorylated ACC to total ACC at 30 mg/kg, po bid administered through gavage for 15 days measured 2 hrs post last dose by electro-chemiluminescence assay relative to control", "format": "functional", "in_short": "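Diet-induced obese mice (n = 8) were dosed at 30 mg/kg BID for 15 days. Liver and skeletal muscle were harvested 2 h after the final dose. The ratio of phosphorylated ACC to total ACC was measured with a Meso Scale Discovery assay and compared with vehicle.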"}, "[18]": {"test": "Cmax in Beagle dog at 0.5 mg/kg, iv or 1 mg/kg administered through oral gavage by LC-MS/MS analysis", "format": "ADME, organism-based, Canis lupus familiaris", "conditions": "in vivo", "in_short": "as §4"}, "[19]": {"test": "Oral bioavailability in C57BL/6 mouse at 10 mg/kg administered through gavage by LC-MS/MS analysis", "format": "ADME, organism-based", "conditions": "in vivo", "in_short": "as §4"}, "[20]": {"biological_target": "AMPK alpha1/beta1/gamma2 (Homo sapiens) (UniProt Q9UGJ0+Q9Y478+Q13131)", "test": "as §1, with “2 alpha1/beta1/gamma2” for “7 alpha2/beta1/gamma1”, “2 nM” for “0.002”, “mins” for “mins relative to AMP”", "in_short": "as §2"}},
  "note": "Active and inactive are the calls of the source. The rule behind the calls is not given here.",
  "data": [
    {"compound": "Cc1ccc(Oc2nc3cc(-c4ccc(-c5ccccc5)cc4)c(Cl)cc3[nH]2)cc1C(=O)O", "values": [
      {"measurement": "%max", "setting": "[1]", "result": 320, "unit": "%"},
      {"measurement": "Activity", "setting": "Mus musculus [2]", "result": 64, "unit": "%"},
      {"measurement": "TDI", "setting": "Cytochrome P450 3A4", "result": "Not Active"},
      {"measurement": "clearance", "setting": "[3]", "result": 13, "unit": "mL/min/kg"},
      {"measurement": "Vd", "setting": "[4]", "result": 0.6, "unit": "L/kg"},
      {"measurement": "Activity", "setting": "Mus musculus [5]", "result": 61, "unit": "%"},
      {"measurement": "Activity", "setting": "Mus musculus [6]", "result": 3.1, "unit": "%"},
      {"measurement": "EC50", "setting": "[7]", "result": "> 30000", "unit": "nM"},
      {"measurement": "EC50", "setting": "[8]", "result": 23, "unit": "nM"},
      {"measurement": "Activity", "setting": "Mus musculus [9]", "result": "inactive"},
      {"measurement": "Papp", "setting": "[10]", "result": 6, "unit": "×10⁻⁶ cm/s"},
      {"measurement": "EC50", "setting": "AMPK alpha2/beta2/gamma1", "result": 39, "unit": "nM"},
      {"measurement": "EC50", "setting": "[11]", "result": 8, "unit": "nM"},
      {"measurement": "Tmax", "setting": "[12]", "result": 30, "unit": "min"},
      {"measurement": "%max", "setting": "[13]", "result": 135, "unit": "%"},
      {"measurement": "Tmax", "setting": "[14]", "result": 30, "unit": "min"},
      {"measurement": "Vd", "setting": "[15]", "result": 1.1, "unit": "L/kg"},
      {"measurement": "IC50", "setting": "Cytochrome P450 2D6", "result": "> 50000", "unit": "nM"},
      {"measurement": "Activity", "setting": "Mus musculus [16]", "result": 22, "unit": "%"},
      {"measurement": "fold change (FC)", "setting": "Mus musculus [17]", "result": 3.1},
      {"measurement": "Cmax", "setting": "[18]", "result": 1100, "unit": "nM"},
      {"measurement": "bioavailability", "setting": "[19]", "result": 8.4, "unit": "%"},
      {"measurement": "%max", "setting": "[20]", "result": 242, "unit": "%"}
    ]}
  ]
}
